Where “and” joins values, the source holds several entries; their conditions need not be identical. Equal entries are not always repeated.
Columns and labels:
human CB2 receptor = human CB2 receptor (Homo sapiens, UniProt P34972); experiment: CB2 calcium mobilization assay, antagonist screen at 10 μM; type: cell-based; settings: read-out: CB2 % Inhibition of CP55,940, compound at 10 μM; percent inhibition of CP55,940 EC80 (100 nM); mean ± SEM, at least two independent experiments in duplicate
human CB1 receptor [1] = target: T1, human CB1 receptor (Homo sapiens, UniProt P21554); experiment: CB1 calcium mobilization assay, modulation experiments; type: cell-based; settings: Figure 2
T1 sequence (P21554 whole entry): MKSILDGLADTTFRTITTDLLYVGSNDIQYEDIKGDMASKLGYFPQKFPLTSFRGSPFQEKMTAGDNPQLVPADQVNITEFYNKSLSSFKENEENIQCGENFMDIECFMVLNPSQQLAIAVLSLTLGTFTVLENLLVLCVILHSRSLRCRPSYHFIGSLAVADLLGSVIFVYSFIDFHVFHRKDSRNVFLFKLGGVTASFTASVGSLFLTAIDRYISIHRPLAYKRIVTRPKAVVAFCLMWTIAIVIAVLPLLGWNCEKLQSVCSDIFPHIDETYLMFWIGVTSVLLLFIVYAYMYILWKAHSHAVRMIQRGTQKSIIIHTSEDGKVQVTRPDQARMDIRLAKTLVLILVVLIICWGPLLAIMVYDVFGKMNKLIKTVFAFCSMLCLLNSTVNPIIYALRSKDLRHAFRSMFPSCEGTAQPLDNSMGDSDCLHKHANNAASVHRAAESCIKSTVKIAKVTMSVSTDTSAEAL
Method in brief: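 CHO-RD-HGA16 cells stably expressing human CB1, plated the day before and kept overnight at 37°C, 5% CO2. Loaded with Calcium 5 dye for 45 min at 37°C in HBSS, 20 mM HEPES, 2.5 mM probenecid, pH 7.4. Pre-treated 15 min at 37°C with one test compound concentration, then serial CP55,940 dilutions added at 10 s. Fluorescence read every 1 s for 90 s.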

mice = settings: cited from earlier work
rats [2] = settings: cited from earlier work
rats [3] = settings: cited from earlier work; remark: listed apart in the source
over forty GPCRs = settings: including GPCRs commonly involved in drug addictions; cited from earlier work
human CB1 receptor [4] = target: T1, human CB1 receptor; experiment: CB1 calcium mobilization assay, antagonist; type: cell-based; settings: ratio of CB1 IC50 values
Method in brief: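 CHO-RD-HGA16 cells stably expressing human CB1 were plated overnight (37°C, 5% CO2), then Calcium 5 dye-loaded for 45 min at 37°C in HBSS/20 mM HEPES/2.5 mM probenecid, pH 7.4. Test compound dilutions were pre-incubated 15 min at 37°C. CP55,940 at EC80 was added at 10 s, and fluorescence was read every 1 s for 90 s. IC50 came from three-parameter logistic fits; at least three independent experiments in duplicate.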

human CB2 receptor, sequence (P34972 whole entry): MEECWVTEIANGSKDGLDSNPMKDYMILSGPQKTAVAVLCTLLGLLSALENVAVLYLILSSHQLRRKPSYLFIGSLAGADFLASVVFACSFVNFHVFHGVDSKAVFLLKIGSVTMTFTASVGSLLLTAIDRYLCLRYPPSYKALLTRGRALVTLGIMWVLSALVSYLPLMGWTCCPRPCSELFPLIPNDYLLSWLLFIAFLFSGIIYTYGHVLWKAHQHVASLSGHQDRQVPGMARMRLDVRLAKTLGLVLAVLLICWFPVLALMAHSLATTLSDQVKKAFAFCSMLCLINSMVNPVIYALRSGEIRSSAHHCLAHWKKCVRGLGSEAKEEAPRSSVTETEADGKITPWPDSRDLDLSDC

SMILES	inhibition at 10 µM (human CB2 receptor)	other results
CCc1c(C(=O)NCCc2ccc(N3CCCCC3)cc2)[nH]c2ccc(Cl)cc12 [Compound 1, Org27569]	-16.4 ± 1.8%	Effect on Emax of agonist CP55,940 (human CB1 receptor [1]): dose-dependently decreased the Emax; Anorectic effect, mechanism (mice): anorectic effect through non-CB1 specific mechanisms; Effect on CB1 agonist-induced effects (antinociception, catalepsy, hypothermia) (mice): did not enhance or block; Effect in catalepsy and antinociception (rats [2]): negative results; Effect on hypothermic effects of CB1 receptor agonists CP55940 and anandamide (rats [2]): attenuated the hypothermic effects; Cue- and drug-induced reinstatement of cocaine- and methamphetamine-seeking behavior (rats [3]): dose-related attenuation; Pharmacological selectivity against over forty GPCRs (over forty GPCRs): high pharmacological selectivity
CCc1c(C(=O)NCCc2ccc(N(C)C)cc2)[nH]c2ccc(F)cc12 [Compound 3, Org27759, reference compound]	-20.4 ± 2.4%	Effect on Emax of agonist CP55,940 (human CB1 receptor [1]): dose-dependently decreased the Emax
CCc1c(C(=O)NCCc2ccc(N(C)C)cc2)[nH]c2ccc(Cl)cc12 [Compound 16, 5-Chloro-N-{2-[4-(dimethylamino)phenyl]ethyl}-3-ethyl-1H-indole-2-carboxamide]	-12.7 ± 2.8%	
CCc1c(C(=O)NCCc2ccc(N(CC)CC)cc2)[nH]c2ccc(Cl)cc12 [Compound 17, 5-Chloro-N-{2-[4-(diethylamino)phenyl]ethyl}-3-ethyl-1H-indole-2-carboxamide]		fold more potent than compound 1 (CB1 IC50) (human CB1 receptor [4]): 2 fold
CCCN(CCC)c1ccc(CCNC(=O)c2[nH]c3ccc(Cl)cc3c2CC)cc1 [Compound 18, 5-Chloro-N-{2-[4-(dipropylamino)phenyl]ethyl}-3-ethyl-1H-indole-2-carboxamide]	-37.4 ± 6.8%	
CCCCCCNc1ccc(CCNC(=O)c2[nH]c3ccc(Cl)cc3c2CC)cc1 [Compound 19, 5-Chloro-N-{2-[4-(hexylamino)phenyl]ethyl}-3-ethyl-1H-indole-2-carboxamide]	-35 ± 4.6%	
CCc1c(C(=O)NCCc2ccc(OC)cc2)[nH]c2ccc(Cl)cc12 [Compound 26, 5-Chloro-N-[2-(4-methoxyphenyl)ethyl]-3-ethyl-1H-indole-2-carboxamide]	-11.2 ± 19.6%	
CCc1c(C(=O)NCCc2ccc(C(C)(C)C)cc2)[nH]c2ccc(Cl)cc12 [Compound 27, 5-Chloro-N-[2-(4-tert-butylphenyl)ethyl]-3-ethyl-1H-indole-2-carboxamide]	-18 ± 35.4%	
CCc1c(C(=O)Nc2cccc(-c3cccc(N(C)C)n3)c2)[nH]c2ccc(Cl)cc12 [Compound 35, 5-Chloro-N-{3-[6-(dimethylamino)pyridin-2-yl]phenyl}-3-ethyl-1H-indole-2-carboxamide]	-19.2 ± 11.5%	
CCc1c(C(=O)N2CCN(c3ccccc3)CC2)[nH]c2ccc(Cl)cc12 [Compound 36, 5-Chloro-3-ethyl-2-(4-phenylpiperazine-1-carbonyl)-1H-indole]	-28 ± 25.9%	
CCc1c(C(=O)N2CCN(c3ccc(Cl)cc3)CC2)[nH]c2ccc(Cl)cc12 [Compound 37, 5-Chloro-2-[4-(4-chlorophenyl)piperazine-1-carbonyl]-3-ethyl-1H-indole]	-31.1 ± 18.8%	
CCc1c(C(=O)NCCc2ccc(N(CC)CC)cc2)[nH]c2ccc(F)cc12 [Compound 42, 5-Fluoro-N-{2-[4-(diethylamino)phenyl]ethyl}-3-ethyl-1H-indole-2-carboxamide]	-25.7 ± 10.7%	
CCN(CC)c1ccc(CCNC(=O)c2[nH]c3ccc(F)cc3c2C)cc1 [Compound 43, 5-Fluoro-N-{2-[4-(diethylamino)phenyl]ethyl}-3-methyl-1H-indole-2-carboxamide]	-21.8 ± 6.5%	
CCN(CC)c1ccc(CCNC(=O)c2cc3cc(F)ccc3[nH]2)cc1 [Compound 44, 5-Fluoro-N-{2-[4-(diethylamino)phenyl]ethyl}-1H-indole-2-carboxamide]	-23.8 ± 5.2%	
CCN(CC)c1ccc(CCNC(=O)c2cc3cc(Cl)ccc3[nH]2)cc1 [Compound 45, 5-Chloro-N-{2-[4-(diethylamino)phenyl]ethyl}-1H-indole-2-carboxamide]		fold more potent than compound 1 (CB1 IC50) (human CB1 receptor [4]): ~10 fold; fold more potent than compound 3 (CB1 IC50) (human CB1 receptor [4]): ~ 2.5 fold and 2.5 fold; fold more potent than compound 17 (CB1 IC50) (human CB1 receptor [4]): 6 fold; Effect on Emax of agonist CP55,940 (human CB1 receptor [1]): dose-dependently decreased the Emax
CCc1c(C(=O)NCCc2ccc(N3CCCCC3)cc2)[nH]c2ccc(F)cc12 [Compound 46, 5-Fluoro-3-ethyl-N-{2-[4-(piperidin-1-yl)phenyl]ethyl}-1H-indole-2-carboxamide]	-33.1 ± 16.3%	

Source: publication PMC4547606 (Bioorganic & medicinal chemistry, 2015)
